Published values from different studies.
Compare with care: the assays were run in different laboratories.
ALK: ALK tyrosine kinase receptor (ALK, Homo sapiens, UniProt Q9UM73)
ALK L1196M: ALK tyrosine kinase receptor (ALK, Homo sapiens, UniProt Q9UM73, L1196M)
ALK C1156Y: ALK tyrosine kinase receptor (ALK, Homo sapiens, UniProt Q9UM73, C1156Y)

C[C@@H]1CCN(c2nccc(-c3cnn4ncccc34)n2)C1
remaining binding (ALK; binding; 1 µM): 81%

CCN(CC)CCNC(=O)c1c(C)[nH]c(/C=C2\C(=O)Nc3ccc(F)cc32)c1C
remaining activity (ALK; enzyme activity, inhibitor; 1 µM): 27%

Nc1ncnc2occ(-c3ccc(NC(=O)Nc4cc(C(F)(F)F)ccc4F)cc3)c12
remaining signal (ALK L1196M; cell-free assay; 20 µM): 1.8%

COc1cc(Cl)c(C(=O)N[C@@H](CN[C@H]2CC[C@@H](N)CC2)Cc2ccc(C#N)cc2)cc1-c1ccc(CN[C@H](C)c2ccc(C)cc2)o1
remaining activity (ALK; enzyme activity, inhibitor; 1 µM): 96%

c1cnn2ncc(-c3ccnc(N4CCC45COC5)n3)c2c1
remaining binding (ALK L1196M; binding; 1 µM): 40%

COc1cc2ncnc(Nc3ccc(Oc4ccccc4)cc3C)c2cc1OC
inhibition (ALK; enzyme activity, inhibitor; 1 µM): -2%

CCCCN(CCCC)C(=O)CN1C[C@@H](c2cc(OC)c3c(c2)OCO3)[C@H](C(=O)O)[C@H]1CC(C)(C)CCC
remaining binding (ALK C1156Y; cell-free assay, competition with immobilised ligand; 1 µM): 95.4%

CS(=O)(=O)Nc1cccc(-c2csc(NC(=O)CSc3nc4nccnc4c(=O)n3CCc3ccccc3)n2)c1
inhibition (ALK; enzyme activity, inhibitor; 10 µM): 9%

CC/C(=N\NC(=O)NCc1cccc(O)c1)c1ccc(O)c(C)c1O
inhibition (ALK tyrosine kinase receptor (ALK, Homo sapiens, UniProt Q9UM73, G1269A); enzyme activity, inhibitor; 0.1 µM): 0.4%

Cc1cnc(NC2CCOCC2)nc1-n1cnc(C(=O)NC(CN)c2cc(F)cc(Cl)c2)c1 (centres unmarked)
remaining activity (ALK; enzyme activity, inhibitor, radiometric; 1 µM): 122%

COc1cc(-c2cn(C3CCc4c(F)cccc4N(CC(F)(F)F)C3=O)nn2)ccc1-n1cnc(C)c1 (centres unmarked)
remaining binding (ALK L1196M; cell-free assay, competition with immobilised ligand; 1 µM): 100%

CNC(=O)c1cc(Oc2ccc(NC(=O)Nc3ccc(Cl)c(C(F)(F)F)c3)cc2)ccn1
inhibition (ALK; enzyme activity, inhibitor; 0.3 µM): -16%

CCCOc1ccc([C@@H]2[C@@H](C(=O)O)[C@H](c3ccc4c(c3)OCO4)CN2CC(=O)Nc2c(CC)cccc2CC)cc1
remaining binding (ALK L1196M; cell-free assay, competition with immobilised ligand; 1 µM): 78%

CC(C)c1ccc(NC(=O)c2cccs2)c(-c2nc3ccccc3[nH]c2=O)c1
activity vs control (ALK; enzyme activity, inhibitor; 1 µM): 92%

CCS(=O)(=O)c1cc2cc(C[C@](O)(CC(C)(C)c3ccc(F)cc3C(N)=O)C(F)(F)F)[nH]c2cn1
remaining binding (ALK C1156Y; cell-free assay, competition with immobilised ligand; 1 µM): 96%

O=C1NC(=O)c2cc(Nc3ccc(F)cc3)c(Nc3ccc(F)cc3)cc21
remaining signal (ALK; cell-free assay; 0.5 µM): 92.6%

CN1CC(Oc2cnc(C#N)cc2-c2ccn3nc(NC(=O)C4CC4)cc3c2)C1
inhibition (ALK; enzyme activity, inhibitor; 1 µM): 0%

N[C@H]1CCN(c2nccc(-c3cnn4ncccc34)n2)C1
remaining binding (ALK L1196M; binding; 1 µM): 74%

N#Cc1ccc(Nc2ccc3[nH]c(=O)[nH]c3c2)c(Cl)c1
remaining binding (ALK; cell-free assay, competition with immobilised ligand; 1 µM): 100%

CNCc1ccc(-c2cc(-c3nc(-c4ccc(S(=O)(=O)C(C)C)cc4)cnc3N)on2)cc1
inhibition (ALK; enzyme activity, inhibitor; 2 µM): 4%
